Assay [1] addresses Protein kinase C alpha type (Homo sapiens) (UniProt P17252). In words: Inhibition of PKCalpha at 10 uM by HotSpot assay.
The target of assay [2] is Glycogen synthase kinase-3 beta (Homo sapiens) (UniProt P49841). Put plainly: Inhibition of GSK3-beta at 10 uM by HotSpot assay.
Assay [3] concerns the target Myotonin-protein kinase (Homo sapiens) (UniProt Q09013). Put plainly: Inhibition of DMPK at 10 uM by HotSpot assay.
Assay [4] has as its target Mitogen-activated protein kinase 8 (Homo sapiens) (UniProt P45983). In words: Inhibition of JNK1 at 10 uM by HotSpot assay.
Assay [5] concerns the target Proto-oncogene tyrosine-protein kinase Src (Homo sapiens) (UniProt P12931). Put plainly: Inhibition of c-SRC at 10 uM by HotSpot assay.
The target in assay [6] is Inhibitor of nuclear factor kappa-B kinase subunit beta (Homo sapiens) (UniProt O14920). In words: Inhibition of IKK-beta at 10 uM by HotSpot assay.
Sequence of Inhibitor of nuclear factor kappa-B kinase subunit beta (Homo sapiens) (O14920 whole entry): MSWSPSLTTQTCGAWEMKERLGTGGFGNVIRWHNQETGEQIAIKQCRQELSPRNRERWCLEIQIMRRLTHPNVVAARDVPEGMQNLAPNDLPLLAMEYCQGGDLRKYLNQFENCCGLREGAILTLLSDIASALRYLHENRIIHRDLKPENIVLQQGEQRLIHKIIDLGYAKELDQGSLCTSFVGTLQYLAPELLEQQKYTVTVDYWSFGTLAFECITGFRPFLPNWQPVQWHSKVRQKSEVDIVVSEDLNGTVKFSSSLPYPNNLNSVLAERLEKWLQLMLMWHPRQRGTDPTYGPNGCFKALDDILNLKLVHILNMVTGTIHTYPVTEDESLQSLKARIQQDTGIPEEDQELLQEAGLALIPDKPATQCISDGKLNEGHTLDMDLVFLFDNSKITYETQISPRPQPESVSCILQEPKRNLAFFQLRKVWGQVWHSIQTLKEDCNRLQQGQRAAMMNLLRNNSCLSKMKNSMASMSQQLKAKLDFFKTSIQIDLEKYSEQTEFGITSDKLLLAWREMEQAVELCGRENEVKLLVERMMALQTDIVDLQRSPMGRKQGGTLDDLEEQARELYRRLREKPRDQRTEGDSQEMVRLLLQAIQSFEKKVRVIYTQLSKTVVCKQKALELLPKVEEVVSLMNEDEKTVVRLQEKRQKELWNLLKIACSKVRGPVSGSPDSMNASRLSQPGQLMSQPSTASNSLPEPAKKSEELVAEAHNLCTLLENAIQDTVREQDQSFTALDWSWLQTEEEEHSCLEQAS
Assay [7] deals with Platelet-derived growth factor receptor beta (Homo sapiens) (UniProt P09619). Put plainly: Inhibition of PDGFRbeta at 10 uM by HotSpot assay.
For assay [8], the target named is Hepatocyte growth factor receptor (Homo sapiens) (UniProt P08581). Put plainly: Inhibition of c-MET at 10 uM by HotSpot assay.
Sequence of Hepatocyte growth factor receptor (Homo sapiens) (P08581 whole entry): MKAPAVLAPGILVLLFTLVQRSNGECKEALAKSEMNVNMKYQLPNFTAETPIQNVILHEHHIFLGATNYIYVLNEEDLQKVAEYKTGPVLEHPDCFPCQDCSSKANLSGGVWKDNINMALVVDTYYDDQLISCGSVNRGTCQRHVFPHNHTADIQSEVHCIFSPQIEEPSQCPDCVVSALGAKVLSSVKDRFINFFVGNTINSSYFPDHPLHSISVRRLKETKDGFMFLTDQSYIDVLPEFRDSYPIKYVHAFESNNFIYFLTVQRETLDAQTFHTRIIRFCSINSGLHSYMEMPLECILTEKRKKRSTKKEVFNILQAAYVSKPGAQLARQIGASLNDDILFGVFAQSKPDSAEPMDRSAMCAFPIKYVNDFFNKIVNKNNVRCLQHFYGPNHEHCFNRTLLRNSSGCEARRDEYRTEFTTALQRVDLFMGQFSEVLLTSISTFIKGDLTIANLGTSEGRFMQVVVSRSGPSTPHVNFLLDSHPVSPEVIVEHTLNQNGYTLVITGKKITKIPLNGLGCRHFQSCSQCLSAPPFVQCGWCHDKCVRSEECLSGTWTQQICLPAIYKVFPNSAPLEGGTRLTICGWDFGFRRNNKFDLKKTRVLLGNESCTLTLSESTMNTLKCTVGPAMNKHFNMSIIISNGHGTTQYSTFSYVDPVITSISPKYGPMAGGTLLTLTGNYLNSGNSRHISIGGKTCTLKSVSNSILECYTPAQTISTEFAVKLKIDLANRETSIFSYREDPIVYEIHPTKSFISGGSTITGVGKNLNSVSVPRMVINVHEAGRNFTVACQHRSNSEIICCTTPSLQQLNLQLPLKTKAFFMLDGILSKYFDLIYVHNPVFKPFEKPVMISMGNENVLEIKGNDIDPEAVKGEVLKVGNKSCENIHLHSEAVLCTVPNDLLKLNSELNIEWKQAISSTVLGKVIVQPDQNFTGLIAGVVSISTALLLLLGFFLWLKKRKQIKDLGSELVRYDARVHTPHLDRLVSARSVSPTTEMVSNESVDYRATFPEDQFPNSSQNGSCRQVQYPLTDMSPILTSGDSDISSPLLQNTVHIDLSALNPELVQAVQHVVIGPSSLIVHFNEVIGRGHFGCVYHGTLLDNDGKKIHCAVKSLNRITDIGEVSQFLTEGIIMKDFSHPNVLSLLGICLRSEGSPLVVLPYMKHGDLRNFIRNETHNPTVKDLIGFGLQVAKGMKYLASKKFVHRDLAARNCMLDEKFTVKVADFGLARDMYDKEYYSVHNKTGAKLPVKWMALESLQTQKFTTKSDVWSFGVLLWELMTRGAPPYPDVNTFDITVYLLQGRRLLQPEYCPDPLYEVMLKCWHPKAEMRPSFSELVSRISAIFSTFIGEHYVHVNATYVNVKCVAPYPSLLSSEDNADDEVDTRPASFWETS
In assay [9] the target is Dual specificity mitogen-activated protein kinase kinase 1 (Homo sapiens) (UniProt Q02750). Put plainly: Inhibition of MEK1 at 10 uM by HotSpot assay.
Sequence of Dual specificity mitogen-activated protein kinase kinase 1 (Homo sapiens) (Q02750 whole entry): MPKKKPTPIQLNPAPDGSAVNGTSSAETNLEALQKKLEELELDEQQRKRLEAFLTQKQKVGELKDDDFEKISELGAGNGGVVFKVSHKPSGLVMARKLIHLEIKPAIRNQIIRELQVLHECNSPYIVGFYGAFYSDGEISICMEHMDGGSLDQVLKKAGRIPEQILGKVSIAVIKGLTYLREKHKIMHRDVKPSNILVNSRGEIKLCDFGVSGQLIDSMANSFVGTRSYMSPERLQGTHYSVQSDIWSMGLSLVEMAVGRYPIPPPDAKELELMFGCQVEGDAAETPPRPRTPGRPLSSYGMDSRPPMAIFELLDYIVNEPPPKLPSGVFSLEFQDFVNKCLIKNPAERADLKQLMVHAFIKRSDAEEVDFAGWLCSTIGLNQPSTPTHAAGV
Assay [10] deals with Aurora kinase A (Homo sapiens) (UniProt O14965). In words: Inhibition of Aurora A at 10 uM by HotSpot assay.
In assay [11] the target is Tyrosine-protein kinase Lyn (Homo sapiens) (UniProt P07948). In words: Inhibition of LYN at 10 uM by HotSpot assay.
The target of assay [12] is High affinity nerve growth factor receptor (Homo sapiens) (UniProt P04629). In words: Inhibition of NTRK1 at 10 uM by HotSpot assay.
Sequence of High affinity nerve growth factor receptor (Homo sapiens) (P04629 33-796 limits assumed): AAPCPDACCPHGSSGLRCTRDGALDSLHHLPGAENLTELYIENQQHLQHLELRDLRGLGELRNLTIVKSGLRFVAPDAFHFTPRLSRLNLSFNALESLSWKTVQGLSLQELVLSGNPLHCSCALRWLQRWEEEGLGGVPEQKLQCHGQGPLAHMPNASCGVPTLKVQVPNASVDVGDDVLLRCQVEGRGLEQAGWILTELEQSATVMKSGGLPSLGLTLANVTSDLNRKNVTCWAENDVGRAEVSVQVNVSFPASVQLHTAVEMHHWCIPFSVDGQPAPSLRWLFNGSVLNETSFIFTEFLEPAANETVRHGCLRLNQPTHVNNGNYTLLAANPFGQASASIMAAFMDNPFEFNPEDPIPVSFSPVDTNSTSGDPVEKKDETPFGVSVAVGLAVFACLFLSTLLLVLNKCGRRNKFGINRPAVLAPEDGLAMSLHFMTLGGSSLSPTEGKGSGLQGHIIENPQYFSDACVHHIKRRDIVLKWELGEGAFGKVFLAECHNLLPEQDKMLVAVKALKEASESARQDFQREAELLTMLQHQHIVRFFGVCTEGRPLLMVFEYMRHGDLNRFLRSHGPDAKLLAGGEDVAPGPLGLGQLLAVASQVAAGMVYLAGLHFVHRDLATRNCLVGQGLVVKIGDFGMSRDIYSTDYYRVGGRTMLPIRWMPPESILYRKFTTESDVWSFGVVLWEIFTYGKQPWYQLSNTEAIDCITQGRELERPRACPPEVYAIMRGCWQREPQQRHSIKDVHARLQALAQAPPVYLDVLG
The target of assay [13] is [Pyruvate dehydrogenase (acetyl-transferring)] kinase isozyme 1, mitochondrial (Homo sapiens) (UniProt Q15118). In words: Inhibition of PDK1 at 10 uM by HotSpot assay.
Assay [14] deals with Serine/threonine-protein kinase mTOR (Homo sapiens) (UniProt P42345). In words: Inhibition of mTOR at 10 uM by HotSpot assay.
The target of assay [15] is Calcium/calmodulin-dependent protein kinase type II subunit beta (Homo sapiens) (UniProt Q13554). In words: Inhibition of CAMK2B at 10 uM by HotSpot assay.
Sequence of Calcium/calmodulin-dependent protein kinase type II subunit beta (Homo sapiens) (Q13554 whole entry): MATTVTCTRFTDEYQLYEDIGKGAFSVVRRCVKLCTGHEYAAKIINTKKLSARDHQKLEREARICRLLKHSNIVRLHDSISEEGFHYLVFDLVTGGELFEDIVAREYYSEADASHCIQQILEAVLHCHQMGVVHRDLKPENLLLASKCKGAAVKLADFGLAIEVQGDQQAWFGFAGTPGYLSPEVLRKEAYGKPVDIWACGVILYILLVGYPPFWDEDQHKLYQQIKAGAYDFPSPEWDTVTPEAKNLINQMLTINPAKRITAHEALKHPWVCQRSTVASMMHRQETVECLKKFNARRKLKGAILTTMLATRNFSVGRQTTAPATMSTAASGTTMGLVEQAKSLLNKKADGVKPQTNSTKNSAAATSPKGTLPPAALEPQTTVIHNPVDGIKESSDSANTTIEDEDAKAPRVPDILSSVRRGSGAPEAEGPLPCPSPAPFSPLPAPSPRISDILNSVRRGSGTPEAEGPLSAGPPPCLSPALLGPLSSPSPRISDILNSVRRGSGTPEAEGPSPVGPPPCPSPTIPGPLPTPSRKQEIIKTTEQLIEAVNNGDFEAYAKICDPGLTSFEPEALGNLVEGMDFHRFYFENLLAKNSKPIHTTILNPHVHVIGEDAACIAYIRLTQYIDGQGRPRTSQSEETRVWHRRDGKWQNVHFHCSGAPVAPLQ
Assay [16] deals with Angiopoietin-1 receptor (Homo sapiens) (UniProt Q02763). In words: Inhibition of TIE2 at 10 uM by HotSpot assay.
The test system of assay [17] is SR. Put plainly: Cytotoxicity against human SR cells assessed as cell growth at 0.01 uM after 48 hrs by sulforhodamine B assay. In kind it is functional. Particulars: read-out: Activity. For orientation: The SRB assay estimates cell density from bound dye.
The test system of assay [18] is HCC 2998. In words: Cytotoxicity against human HCC2998 cells assessed as cell growth at 100 nM after 48 hrs by sulforhodamine B assay. In kind it is functional. Conditions: HCC 2998, 48 h, read-out: Activity.
Assay [19] has as its system SK-MEL-28. In words: Cytotoxicity against human SK-MEL-28 cells assessed as cell growth at 1 uM after 48 hrs by sulforhodamine B assay. In kind it is functional. Particulars: SK-MEL-28, 48 h, read-out: Activity.
A further assay has as its system HL-60(TB). Put plainly: Cytotoxicity against human HL-60(TB) cells assessed as cell growth at 10 uM after 48 hrs by sulforhodamine B assay. In kind it is functional. Particulars: HL-60, 48 h, read-out: Activity. The method, boiled down: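 Five-concentration HL-60(TB) test in RPMI 1640 with 5% FBS and 2 mM L-glutamine. Cells are plated at 5,000–40,000/well and a TCA-fixed time-zero plate is read at drug addition after 24 h. Drug is dissolved in DMSO and given as five 10-fold or ½log dilutions for 48 h at 37 °C, 5% CO2. Settled cells are fixed with TCA, stained with SRB and read at 515 nm.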

Assay [20] relates to MCF7. Put plainly: Growth inhibition of human MCF7 cells after 48 hrs by sulforhodamine B assay. The class given is functional. Particulars: MCF7, 48 h. In short, it runs like this: (§1)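 Cells grown in RPMI 1640 with 5% FBS and 2 mM L-glutamine, seeded at 5,000–40,000 cells/well according to doubling time. After 24 h, time-zero plates are TCA-fixed. Five concentrations (10-fold or ½log dilutions, DMSO stocks) are applied for 48 h at 37 °C, 5% CO₂. Cells are TCA-fixed, SRB-stained and read at 515 nm. IC₅₀ is taken from [(Ti−Tz)/(C−Tz)]×100 = 50.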

Assay [21] concerns HCC 2998. In words: Cytotoxicity against human HCC2998 cells assessed as cell growth at 10 uM after 48 hrs by sulforhodamine B assay. The class given is functional. Particulars: HCC 2998, 48 h, read-out: Activity.
The next assay has as its system RXF 393. Put plainly: Cytotoxicity against human RXF393 cells assessed as cell growth at 10 uM after 48 hrs by sulforhodamine B assay. In kind it is functional. Conditions: RXF 393, 48 h, read-out: Activity.
In assay [22] the test system is HCC 2998. Put plainly: Growth inhibition of human HCC2998 cells after 48 hrs by sulforhodamine B assay. In kind it is functional. Particulars: HCC 2998, 48 h. In short, it runs like this:
as §1

Assay [23] concerns HOP-92. Put plainly: Cytotoxicity against human HOP92 cells assessed as cell growth at 10 uM after 48 hrs by sulforhodamine B assay. Particulars: HOP-92, 48 h, read-out: Activity. The class given is functional.
Assay [24] concerns SK-MEL-28. In words: Cytotoxicity against human SK-MEL-28 cells assessed as cell growth at 0.001 uM after 48 hrs by sulforhodamine B assay. The class given is functional. Conditions: SK-MEL-28, 48 h, read-out: Activity.
The subject of assay [25] is SK-MEL-28. Put plainly: Cytotoxicity against human SK-MEL-28 cells assessed as cell growth at 100 nM after 48 hrs by sulforhodamine B assay. In kind it is functional. Particulars: SK-MEL-28, 48 h, read-out: Activity.
Assay [26] has as its system PC-3. In words: Cytotoxicity against human PC3 cells assessed as cell growth at 100 nM after 48 hrs by sulforhodamine B assay. The class given is functional. Particulars: PC-3, 48 h, read-out: Activity.
The subject of assay [27] is NCI-H226. Put plainly: Growth inhibition of human NCI-H226 cells after 48 hrs by sulforhodamine B assay. The class given is functional. Conditions: NCI-H226, 48 h. The method, boiled down:
as §1

Assay [28] relates to MCF7. Put plainly: Cytotoxicity against human MCF7 cells assessed as cell growth at 10 uM after 48 hrs by sulforhodamine B assay. The class given is functional. Conditions: MCF7, 48 h, read-out: Activity.
Assay [29] relates to HCC 2998. Put plainly: Cytotoxicity against human HCC2998 cells assessed as cell growth at 1 uM after 48 hrs by sulforhodamine B assay. In kind it is functional. Conditions: HCC 2998, 48 h, read-out: Activity.
The test system of assay [30] is NCI-H226. In words: Cytotoxicity against human NCI-H226 cells assessed as cell growth at 0.001 uM after 48 hrs by sulforhodamine B assay. Conditions: NCI-H226, 48 h, read-out: Activity. In kind it is functional.
The subject of assay [31] is SR. Put plainly: Cytotoxicity against human SR cells assessed as cell growth at 0.001 uM after 48 hrs by sulforhodamine B assay. The class given is functional. Particulars: read-out: Activity.
Assay [32] relates to HOP-92. In words: Cytotoxicity against human HOP92 cells assessed as cell growth at 100 nM after 48 hrs by sulforhodamine B assay. In kind it is functional. Particulars: HOP-92, 48 h, read-out: Activity.
The next assay has as its system CCRF-CEM. Put plainly: Cytotoxicity against human CCRF-CEM cells assessed as cell growth at 0.01 uM after 48 hrs by sulforhodamine B assay. In kind it is functional. Particulars: read-out: Activity.
Assay [33] deals with PC-3. Put plainly: Cytotoxicity against human PC3 cells assessed as cell growth at 10 uM after 48 hrs by sulforhodamine B assay. The class given is functional. Conditions: PC-3, 48 h, read-out: Activity.
Where [34] appears, read: read-out: LC50 (the source's name).

Sequence of Myotonin-protein kinase (Homo sapiens) (Q09013 whole entry): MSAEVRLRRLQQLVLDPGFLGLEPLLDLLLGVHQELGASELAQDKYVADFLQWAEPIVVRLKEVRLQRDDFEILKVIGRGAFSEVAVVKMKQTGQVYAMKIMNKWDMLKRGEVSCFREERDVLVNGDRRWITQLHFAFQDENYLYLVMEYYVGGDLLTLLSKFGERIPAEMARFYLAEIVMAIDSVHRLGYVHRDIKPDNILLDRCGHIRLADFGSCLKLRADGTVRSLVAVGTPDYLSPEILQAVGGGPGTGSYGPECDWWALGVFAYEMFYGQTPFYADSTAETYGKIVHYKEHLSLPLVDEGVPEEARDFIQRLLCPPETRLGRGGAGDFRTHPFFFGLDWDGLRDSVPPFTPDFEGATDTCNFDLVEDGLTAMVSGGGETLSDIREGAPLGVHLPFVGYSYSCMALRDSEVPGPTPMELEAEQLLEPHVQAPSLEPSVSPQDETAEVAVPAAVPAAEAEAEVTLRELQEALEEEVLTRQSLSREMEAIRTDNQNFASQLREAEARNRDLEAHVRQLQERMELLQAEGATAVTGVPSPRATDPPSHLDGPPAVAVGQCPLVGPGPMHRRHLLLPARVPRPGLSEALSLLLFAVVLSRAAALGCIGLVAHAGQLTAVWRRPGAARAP
Sequence of Mitogen-activated protein kinase 8 (Homo sapiens) (P45983 whole entry): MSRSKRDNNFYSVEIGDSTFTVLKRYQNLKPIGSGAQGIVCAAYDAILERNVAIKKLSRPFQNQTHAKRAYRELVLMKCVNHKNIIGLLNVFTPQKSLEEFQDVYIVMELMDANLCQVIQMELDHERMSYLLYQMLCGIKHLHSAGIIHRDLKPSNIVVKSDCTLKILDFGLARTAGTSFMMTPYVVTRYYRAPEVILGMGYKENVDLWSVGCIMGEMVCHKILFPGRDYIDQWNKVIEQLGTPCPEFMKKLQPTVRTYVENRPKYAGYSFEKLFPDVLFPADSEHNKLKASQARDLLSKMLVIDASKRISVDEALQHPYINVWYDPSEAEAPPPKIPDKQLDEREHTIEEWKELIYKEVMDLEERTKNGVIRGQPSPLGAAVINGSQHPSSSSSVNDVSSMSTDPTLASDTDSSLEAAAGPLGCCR

The inhibition is the change of the read-out against control, counted positive when it falls. `CC(=O)Nc1cccc(-c2ccc(-c3ccnc(NC(=O)Nc4cc(C(F)(F)F)cc(C(F)(F)F)c4)n3)cn2)c1.Cl`: the inhibition in assay [1] is < 50%; in [2], < 50%; in assay [3], < 50%; in [4] it was < 50%; in [5] it was 60%; in [6], < 50%. Further, the inhibition in [7] is < 50%; in assay [8], < 50%; in assay [9], < 50%; in [10] it was 60%; in [11] it was < 50%; in assay [12] it was < 50%. The inhibition in assay [13], in assay [14], in assay [15] and in assay [16] was < 50% in each case.
A word on the GI50: it is the concentration at which growth is held to half of that of the control. Lower therefore signals greater sensitivity of the cells. A word on the TGI: it is the concentration giving total growth inhibition. Turning to `CC(=O)c1ccccc1-c1ccc(-c2ccnc(NC(=O)Nc3cc(N4CCOCC4)cc(C(F)(F)F)c3)n2)cn1`, the values for the growth at 0.01 µM in the assay with SR [17] and in the assay on CCRF-CEM were 89% and 102%, respectively. Further, the growth at 0.1 µM was found to be 117% in the assay with HCC 2998 [18], 92% with SK-MEL-28 [25], 92% with PC-3 [26] and 91% in the assay on HOP-92 [32]. Moreover, the growth at 1 µM in the assay with SK-MEL-28 [19] was found to be 4%; in the assay on HCC 2998 [29] it was 114%. For the same compound, the growth at 10 µM in the assay on HL-60(TB) was 107%; in the assay with HCC 2998 [21], 135%; in the assay on RXF 393, -16%; with HOP-92 [23] it was 20%; in the assay on MCF7 [28], 70%; in the assay on PC-3 [33] it was 91%. Moreover, the GI50 with MCF7 [20], with HCC 2998 [22] and in the assay with NCI-H226 [27] was > 100 µM throughout. In addition, the total growth inhibition concentration (TGI) with MCF7 [20], in the assay on HCC 2998 [22] and in the assay with NCI-H226 [27] was > 100 µM each time. For the same compound, the CC50 with MCF7 [20] (setting [34]), in the assay on HCC 2998 [22] (setting [34]) and in the assay on NCI-H226 [27] (setting [34]) was > 100 µM each time. Further, the growth at 0.001 µM stood at 100% in the assay with SK-MEL-28 [24], 105% in the assay with NCI-H226 [30] and 94% with SR [31].
